Measured values: ChEMBL document CHEMBL1148372 (J Med Chem, 2004)
pEC50, pIC50, pKi: −log10 of the molar value. Active and inactive are the calls of the source. The calls are words filed in the database; no cut-off is given here.

Assays:
D(4) dopamine receptor [1] = biological target: T1, D(4) dopamine receptor (Homo sapiens, UniProt P21917); test: In vitro EC50 tested on HEK293 cells co-transfected with human Dopamine receptor D4.4 using FLIPR assay; type: cell-based
T1 sequence (P21917 whole entry): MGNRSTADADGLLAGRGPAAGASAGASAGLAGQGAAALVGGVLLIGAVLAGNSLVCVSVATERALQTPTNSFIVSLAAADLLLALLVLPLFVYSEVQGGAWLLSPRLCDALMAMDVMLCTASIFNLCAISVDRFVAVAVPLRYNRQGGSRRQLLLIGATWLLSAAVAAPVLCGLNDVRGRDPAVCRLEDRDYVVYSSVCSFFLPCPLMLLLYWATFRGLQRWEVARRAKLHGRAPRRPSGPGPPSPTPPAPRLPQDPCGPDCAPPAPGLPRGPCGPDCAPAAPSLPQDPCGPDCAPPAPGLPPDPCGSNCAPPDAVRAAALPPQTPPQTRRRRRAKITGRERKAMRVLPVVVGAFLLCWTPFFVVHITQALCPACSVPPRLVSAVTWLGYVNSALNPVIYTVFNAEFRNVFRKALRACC
Outline: (§1)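 HEK293 cells coexpressing human D4.4 receptor and Gαqo5, plated at 20 000 cells/well and grown 2 days. Loaded 1 h at 23 °C with 4 µM Fluo-4 plus 0.04% Pluronic F-127 in DPBS, washed four times. Compound added, fluorescence read over 3 min.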

[2] = biological target: T2, D(4) dopamine receptor (Homo sapiens) (UniProt P21917); test: In vitro efficacy tested on human Dopamine receptor D4.4 were co-expressed with GRqo5 in HEK293 cells using FLIPR assay (Efficacy relative to 10 uM dopamine); type: cell-based; outline: as §1
T2 sequence (whole entry): T1 sequence (P21917 whole entry)

[3] = biological target: T2, D(4) dopamine receptor (Homo sapiens); test: In vitro efficacy tested on human D4.4 receptor were coexpressed with GRqo5 in HEK293 cells using FLIPR assay (Efficacy relative to 10 uM dopamine); type: cell-based; outline: as §1
Rattus norvegicus [4] = test: In vivo maximal penile erection in rats 60 min after subcutaneous administration; type: functional
Outline: (§2)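 Conscious male Wistar rats, adapted 60 min to a dim red-lit room, tested between 9:00 a.m. and 3:00 p.m. Dosed subcutaneously, then caged singly and observed directly for 60 min. Percent incidence is the share of animals with one or more erections; 8–30 animals per group. Maximally effective dose is the dose giving peak incidence, with significance versus control.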

Rattus norvegicus [5] = test: In vivo maximal effective dose tested in rats for erection 60 min after subcutaneous administration; type: functional; outline: as §2
D(4) dopamine receptor [6] = biological target: T1, D(4) dopamine receptor; test: In vitro effective concentration tested on HEK293 cells co-transfected with human D4.4 receptor using FLIPR assay; type: cell-based
Outline: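 Human D4.4 receptor co-expressed with Gαqo5 in HEK293 cells, plated at 20 000 cells/well and grown 2 days. Loaded with 4 µM Fluo-4 and 0.04% Pluronic F-127 in DPBS with glucose and pyruvate for 1 h at 23 °C, then washed. Compound added and fluorescence read over 3 min on FLIPR. […] EC50 is the concentration giving half-maximal response.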

D(4) dopamine receptor [7] = biological target: T3, D(4) dopamine receptor (Rattus norvegicus, UniProt P30729); test: In vitro effective concentration tested on HEK293 cells co-transfected with rat Dopamine receptor D4 using FLIPR assay; type: cell-based
T3 sequence (P30729 whole entry): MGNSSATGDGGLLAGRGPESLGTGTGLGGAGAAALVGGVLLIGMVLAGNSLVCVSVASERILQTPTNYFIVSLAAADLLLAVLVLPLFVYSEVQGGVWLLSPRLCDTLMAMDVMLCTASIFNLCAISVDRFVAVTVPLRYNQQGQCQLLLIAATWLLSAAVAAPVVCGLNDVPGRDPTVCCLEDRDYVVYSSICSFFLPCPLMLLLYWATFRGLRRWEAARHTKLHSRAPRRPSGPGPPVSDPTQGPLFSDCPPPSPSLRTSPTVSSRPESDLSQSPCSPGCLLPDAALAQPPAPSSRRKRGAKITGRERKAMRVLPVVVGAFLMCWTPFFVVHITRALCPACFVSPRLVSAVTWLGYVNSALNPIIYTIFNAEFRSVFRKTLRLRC

[8] = biological target: D(2) dopamine receptor (Rattus norvegicus) (UniProt P61169); test: In vitro efficacy tested on rat Dopamine receptor D2 were co-expressed with GRqo5 in HEK293 cells using FLIPR assay (Efficacy relative to 10 uM dopamine); type: cell-based
D(2) dopamine receptor (Rattus norvegicus), sequence (P61169 whole entry): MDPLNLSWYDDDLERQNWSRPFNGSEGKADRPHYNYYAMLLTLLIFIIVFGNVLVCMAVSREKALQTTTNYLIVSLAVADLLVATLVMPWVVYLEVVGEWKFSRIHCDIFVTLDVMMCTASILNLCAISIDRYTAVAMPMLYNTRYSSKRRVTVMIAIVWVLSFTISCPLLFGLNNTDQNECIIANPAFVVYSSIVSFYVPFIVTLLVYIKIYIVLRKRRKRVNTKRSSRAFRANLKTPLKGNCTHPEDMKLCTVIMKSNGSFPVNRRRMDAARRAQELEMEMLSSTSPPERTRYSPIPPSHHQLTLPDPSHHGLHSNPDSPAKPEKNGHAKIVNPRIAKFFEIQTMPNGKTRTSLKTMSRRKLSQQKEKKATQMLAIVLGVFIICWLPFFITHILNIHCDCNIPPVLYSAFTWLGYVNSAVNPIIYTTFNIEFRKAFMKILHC

D(4) dopamine receptor [9] = biological target: T1, D(4) dopamine receptor; test: In vitro binding affinity tested on HEK293 cells co-transfected with human D4.4 receptor using [3H]spiperone as a radioligand […]; type: cell-based
Outline: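 Competition binding to membranes from HEK-293 cells transfected with human D4.4, stored at −80 °C. Radioligand was 0.1 nM [3H]-spiperone, incubated 2 h in 50 mM Tris-HCl pH 7.4 with 5 mM KCl, 120 mM NaCl, 5 mM MgCl2 and 1 mM EDTA. Compounds were in buffer with 0.1% ascorbic acid. Samples were filtered through glass fibre and washed three times with cold Tris. Bound radioactivity was counted by scintillation to give Ki.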

D(4) dopamine receptor [10] = biological target: T1, D(4) dopamine receptor; test: In vitro inhibitory concentration tested on human D4.4 receptor in HEK293 cells using FLIPR assay; type: cell-based

pEC50 (D(4) dopamine receptor [1]) | Efficacy [2] | Efficacy [3] | SMILES | also measured
7.00 | 34% |  | COc1ccccc1C1CCN(Cc2nc3ccccc3[nH]2)CC1 | 
7.85 | 51% |  | c1ccc(C2CCN(Cc3nc4ccccc4[nH]3)CC2)nc1 | 
 |  | inactive | c1cnnc(N2CCN(Cc3nc4ccccc4[nH]3)CC2)c1 | 
8.10 | 57% |  | Fc1ccc2[nH]c(CN3CCN(c4ccccn4)CC3)nc2c1 | Activity (Rattus norvegicus [4]): 75%; Effective dose (Rattus norvegicus [5]): 0.01 µM/kg
 |  | inactive | CC(C)n1c(CN2CCN(c3ccccn3)CC2)nc2ccccc21 | 
 |  | inactive | c1ccc(Cn2c(CN3CCN(c4ccccn4)CC3)nc3ccccc32)cc1 | 
7.07 | 42% |  | CSc1ccccc1N1CCN(Cc2nc3ccccc3[nH]2)CC1 | 
7.83 | 42% |  | Fc1ccccc1N1CCN(Cc2nc3ccccc3[nH]2)CC1 | Activity (Rattus norvegicus [4]): 70%; Effective dose (Rattus norvegicus [5]): 0.01 µM/kg
 |  | inactive | CCc1ccccc1N1CCN(Cc2nc3ccccc3[nH]2)CC1 | 
 |  | inactive | c1ccc(Cc2ccccc2N2CCN(Cc3nc4ccccc4[nH]3)CC2)nc1 | 
 |  | inactive | Oc1ccccc1N1CCN(Cc2nc3ccccc3[nH]2)CC1 | 
7.60 | 31% |  | CCOc1ccccc1N1CCN(Cc2nc3ccccc3[nH]2)CC1 | 
7.64 | 62% |  | c1ccc(N2CCN(CCc3nc4ccccc4[nH]3)CC2)nc1 | 
 |  | inactive | O=[N+]([O-])c1cccnc1N1CCN(Cc2nc3ccccc3[nH]2)CC1 | 
7.91 | 48% |  | COc1ccccc1N1CCN(Cc2nc3ccccc3[nH]2)CC1 | Activity (Rattus norvegicus [4]): 60%; Effective dose (Rattus norvegicus [5]): 0.01 µM/kg
 |  |  | CN1CCc2cccc3c2[C@H]1Cc1ccc(O)c(O)c1-3 [APOMORPHINE] | pEC50 (D(4) dopamine receptor [7]): 8.26; Efficacy [8]: 103%; Activity (Rattus norvegicus [4]): 91%; Effective dose (Rattus norvegicus [5]): 0.1 µM/kg
8.14 | 39% |  | Clc1ccccc1N1CCN(Cc2nc3ccccc3[nH]2)CC1 | 
6.38 | 37% |  | Brc1cc(Br)c2[nH]c(CN3CCN(c4ccccn4)CC3)nc2c1 | Activity (Rattus norvegicus [4]): 60%; Effective dose (Rattus norvegicus [5]): 0.03 µM/kg
 |  | inactive | Cc1cccc(C)c1N1CCN(Cc2nc3ccccc3[nH]2)CC1 | 
7.44 | 36% |  | Cc1cccc(N2CCN(Cc3nc4ccccc4[nH]3)CC2)n1 | Activity (Rattus norvegicus [4]): 62%; Effective dose (Rattus norvegicus [5]): 0.03 µM/kg
7.86 | 50% |  | N#Cc1cccnc1N1CCN(Cc2nc3ccccc3[nH]2)CC1 | 

pEC50 (D(4) dopamine receptor [1]) | Efficacy [2] | Efficacy [3] | SMILES | also measured
 |  |  | Cc1ccc(C)c(N2CCN(Cc3nc4ccccc4[nH]3)CC2)c1 | pKi (D(4) dopamine receptor [9]): 8.42; pIC50 (D(4) dopamine receptor [10]): 9.00
7.28 | 43% |  | C[C@H]1CN(c2ccccn2)CCN1Cc1nc2ccccc2[nH]1 | 
 |  | inactive | CN(C)C(=O)n1c(CN2CCN(c3ccccn3)CC2)nc2ccccc21 | 
7.19 | 34% |  | C[C@@H]1CN(c2ccccn2)CCN1Cc1nc2ccccc2[nH]1 | 
7.35 | 49% |  | c1cnc(N2CCN(Cc3nc4ccccc4[nH]3)CC2)nc1 | Activity (Rattus norvegicus [4]): 85%; Effective dose (Rattus norvegicus [5]): 0.1 µM/kg
 |  | inactive | CCn1c(CN2CCN(c3ccccn3)CC2)nc2ccccc21 | 
 |  | inactive | COc1ccc2[nH]c(CN3CCN(c4ccccn4)CC3)nc2c1 | 
 |  | inactive | O=C(N1CCCC1)n1c(CN2CCN(c3ccccn3)CC2)nc2ccccc21 | 
6.87 | 27% |  | CS(=O)(=O)c1cccnc1N1CCN(Cc2nc3ccccc3[nH]2)CC1 | 
7.62 | 27% |  | Fc1cccnc1N1CCN(Cc2nc3ccccc3[nH]2)CC1 | Activity (Rattus norvegicus [4]): 75%; Effective dose (Rattus norvegicus [5]): 0.01 µM/kg
 |  | inactive | Oc1ccc(N2CCN(Cc3nc4ccccc4[nH]3)CC2)nn1 | 
 |  | inactive | CCc1cnc(N2CCN(Cc3nc4ccccc4[nH]3)CC2)nc1 | 
 |  | inactive | FC(F)(F)c1ccnc(N2CCN(Cc3nc4ccccc4[nH]3)CC2)n1 | 
 |  | inactive | Clc1ccc(N2CCN(Cc3nc4ccccc4[nH]3)CC2)nn1 | 
 |  | inactive | Cn1c(CN2CCN(c3ccccn3)CC2)nc2ccccc21 | 
8.41 | 40% |  | O=[N+]([O-])c1ccccc1N1CCN(Cc2nc3ccccc3[nH]2)CC1 | 
 |  |  | Cc1ccc(N2CCN(Cc3nc4ccccc4[nH]3)CC2)cc1C | pKi (D(4) dopamine receptor [9]): 8.82; pIC50 (D(4) dopamine receptor [10]): 8.30
7.84 | 46% |  | N#Cc1ccccc1N1CCN(Cc2nc3ccccc3[nH]2)CC1 | Activity (Rattus norvegicus [4]): 65%; Effective dose (Rattus norvegicus [5]): 0.003 µM/kg
 |  |  | NCCc1ccc(O)c(O)c1 [DOPAMINE] | pEC50 (D(4) dopamine receptor [7]): 8.62; Efficacy [8]: 100%
 |  | inactive | Clc1cccnc1N1CCN(Cc2nc3ccccc3[nH]2)CC1 | 

SMILES | pEC50 (D(4) dopamine receptor [1]) | Efficacy [2] | Efficacy [3] | also measured
C1=C(c2ccccc2)CCN(Cc2nc3ccccc3[nH]2)C1 |  | 48% |  | pEC50 (D(4) dopamine receptor [6]): 6.64
C1=C(c2ccccn2)CCN(Cc2nc3ccccc3[nH]2)C1 |  | 63% |  | pEC50 (D(4) dopamine receptor [6]): 7.96; Activity (Rattus norvegicus [4]): 75%; Effective dose (Rattus norvegicus [5]): 0.03 µM/kg
